Assay results taken from ChEMBL document CHEMBL2321751, “Optimization of chloronitrobenzamides (CNBs) as therapeutic leads for human African trypanosomiasis (HAT)” (J Med Chem, 2013).
≈ marks a conversion by molar mass, not a printed value.

Columns and labels:
[1] = system: Trypanosoma brucei gambiense; assay: Antitrypanosomal activity against Trypanosoma brucei gambiense STIB930 after 70 hrs by Alamar Blue assay; type: functional, organism-based; conditions: STIB930, 70 h
How it was run: (§1)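 T. b. gambiense strains were grown in HMI-9 with 15% heat-inactivated FBS and 5% human serum. 10000 trypanosomes per well were seeded into serial drug dilutions and held 70 h at 37 °C in humidified 5% CO2. Resazurin was then added for a further 4–6 h, and fluorescence was read (ex 536/em 588 nm). IC50 was taken by linear regression from sigmoidal dose-inhibition curves.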

[2] = Kinetic solubility of the compound in PBS buffer at pH 7.4 after 18 hrs by UV spectrophotometric analysis; type: physicochemical; conditions: for solubility kinetic at 18 h: PBS buffer, pH 7.4, read-out: Kinetic_solubility
How it was run: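 Compound from a 10 mM stock was added to PBS pH 7.4 and left 18 h at room temperature. The suspension was filtered, and the filtrate was mixed 1:1 with 1-propanol. Solubility was derived from UV spectrum AUC (250–500 nm) relative to a 1-propanol/PBS reference. Run in triplicate.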

[3] = system: Trypanosoma brucei rhodesiense; assay: Antitrypanosomal activity against bloodstream forms of wild type Trypanosoma brucei rhodesiense STIB900 after 70 hrs by Alamar Blue assay; type: functional, organism-based; conditions: STIB900, 70 h
How it was run: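 T. b. rhodesiense STIB 900 was cultured in MEM with Earle's salts and Baltz supplements (0.2 mM 2-mercaptoethanol, 1 mM Na-pyruvate, 0.5 mM hypoxanthine, 15% heat-inactivated horse serum). 2000 bloodstream forms per well were exposed to serial drug dilutions for 70 h at 37 °C in humidified 5% CO2. Resazurin followed for 2–4 h, read by fluorescence (ex 536/em 588 nm). IC50 came from sigmoidal curves by linear regression.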

[4] = Permeability of the compound at pH 7.4 by PAMPA; type: ADME; conditions: PAMPA, read-out: permeability
How it was run: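 Compound (10 mM DMSO stock) was diluted in system solution buffer pH 7.4 and placed in the donor chamber of a PAMPA sandwich whose membrane was coated with GIT lipid. Acceptor buffer filled the acceptor chamber, and the assembly was stirred for 30 min. Donor and acceptor UV spectra (250–500 nm) were compared with a reference to give the permeability coefficient. Run in triplicate.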

[5] = Kinetic solubility of the compound in PBS buffer at pH 3.0 after 18 hrs by UV spectrophotometric analysis; type: physicochemical; conditions: read-out: Kinetic_solubility
[6] = Permeability of the compound at pH 3.0 by PAMPA; type: ADME; conditions: read-out: permeability
Raji = assay: Cytotoxicity against human Raji cells after 72 hrs by Cell Titre Glo assay; type: cell-based
How it was run: (§2)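 Human cells grown to 80% confluence were plated in 384-well format and received compound dilutions by pin tool. After 72 h at 37 °C in 5% CO2, viability was measured by CellTiter-Glo luminescence.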

BJ = assay: Cytotoxicity against human BJ cells after 72 hrs by Cell Titre Glo assay; type: cell-based; how it was run: as §2
HepG2 = assay: Cytotoxicity against human HepG2 cells after 72 hrs by Cell Titre Glo assay; type: cell-based; conditions: HepG2, 72 h; how it was run: as §2
HEK293 = assay: Cytotoxicity against HEK293 cells after 72 hrs by Cell Titre Glo assay; type: cell-based; conditions: Homo sapiens, HEK293, 72 h; how it was run: as §2
[7] = Half life in mouse liver microsomes; type: ADME, Microsome
How it was run: (§3)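 Liver microsomes (human: pooled from 200 mixed-gender donors; mouse: female […]) were diluted in 0.1 M potassium phosphate, pH 7.4, with EDTA, then spiked from a 2 mM DMSO/acetonitrile compound stock. Reactions were started with cofactor solutions A+B and kept at 37 °C with shaking. Samples at 0, 0.5, 1, 2 and 4 h were quenched with cold methanol containing 10 μM warfarin and analysed by UPLC-MS (SIR). k = −2.303 × slope of log peak-area ratio versus time; t1/2 = 0.693/k.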

[8] = Half life in human liver microsomes; type: ADME, Microsome; how it was run: as §3
[9] = system: Trypanosoma brucei brucei; assay: Antitrypanosomal activity against Trypanosoma brucei brucei 221 after 48 hrs by Cell Titre Glo assay; type: functional, organism-based; conditions: Trypanosoma brucei, 221, 48 h
How it was run: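 Bloodstream-form parasites grown in HMI-9 with 10% heat-inactivated FBS, 10% Serum Plus and penicillin/streptomycin at 37 °C, 5% CO₂, to 1 × 10⁶ cells/mL. Diluted to 1 × 10⁴ cells/mL, then dosed with a DMSO dilution series by pin transfer. Incubated 48 h at 37 °C, 5% CO₂. Viability read by CellTiter-Glo luminescence. EC₅₀ from a variable-slope sigmoidal fit. Mean of six replicates, errors as 95% CI.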

[10] = system: Trypanosoma brucei gambiense; assay: Antitrypanosomal activity against Trypanosoma brucei gambiense KO48 after 70 hrs by Alamar Blue assay; type: functional, organism-based; conditions: KO48, 70 h; how it was run: as §1
[11] = system: Trypanosoma brucei gambiense; assay: Antitrypanosomal activity against Trypanosoma brucei gambiense DAL 898R after 70 hrs by Alamar Blue assay; type: functional, organism-based; how it was run: as §1

**Q.** For `Cc1ccc(-c2nc3ccccc3s2)cc1NC(=O)c1cc([N+](=O)[O-])c(N2CCNCC2)cc1Cl`, which EC50 [1] is on record?
**A.** The EC50 was 0.002 µM.

**Q.** What about the solubility kinetic at 18 h [2] of the same compound?
**A.** The solubility kinetic at 18 h was 0.08 µM (≈ 0.0406 µg/mL).

**Q.** What about the EC50 [3] of the same compound?
**A.** Its EC50 is 0.007 µM.

**Q.** And the Papp [4]?
**A.** The Papp was 40 nm/s.

**Q.** And the solubility kinetic at 18 h [5]?
**A.** The solubility kinetic at 18 h was 1.15 µM (≈ 0.584 µg/mL).

**Q.** And the Papp [6]?
**A.** Its Papp is 6 nm/s.

**Q.** What about the EC50 (Raji) of the same compound?
**A.** Its EC50 is over 25 µM.

**Q.** What about the EC50 (BJ) of the same compound?
**A.** The EC50 was 14.5 µM.

**Q.** And the EC50 (HepG2)?
**A.** The EC50 was over 25 µM.

**Q.** And the EC50 (HEK293)?
**A.** Its EC50 is over 25 µM.

**Q.** What about the half-life [7] of the same compound?
**A.** Its half-life is over 4 h.

**Q.** And the half-life [8]?
**A.** Its half-life is over 4 h.

**Q.** What does the source list for `CN1CCN(c2cc(Cl)c(C(=O)Nc3cccc(-c4nc5ccccc5s4)c3)cc2[N+](=O)[O-])CC1`?
**A.** EC50 [1]: 0.16 µM; Kinetic_solubility ([2]; buffer, pH 7.4, 18 h, BLD = below limit of detection): BLD; EC50 [3]: 0.21 µM; Papp [4]: 3660 nm/s; solubility kinetic at 18 h [5]: 46 µM (≈ 23.4 µg/mL); Papp [6]: 1080 nm/s; EC50 (Raji): 14.5 µM; EC50 (BJ): > 25 µM; EC50 (HepG2): 8.6 µM; EC50 (HEK293): 14.2 µM; EC50 [9]: 0.11 µM; half-life [7]: 0.81 h; half-life [8]: 3.3 h

**Q.** What does the source list for `Cc1ccc(-c2nc3ccccc3s2)cc1NC(=O)c1cc([N+](=O)[O-])c(N2CCN(C)CC2)cc1Cl`?
**A.** EC50 [1]: 0.001 µM; solubility kinetic at 18 h [2]: 0.7 µM (≈ 0.365 µg/mL); EC50 [3]: 0.011 µM; Papp [4]: 740 nm/s; solubility kinetic at 18 h [5]: 0.56 µM (≈ 0.292 µg/mL); Papp [6]: 600 nm/s; EC50 (Raji): > 25 µM; EC50 (BJ): > 25 µM; EC50 (HepG2): > 25 µM; EC50 (HEK293): > 25 µM; EC50 [9]: 0.041 µM; half-life [7]: 1.3 h; half-life [8]: 1.6 h

**Q.** Which EC50 [1] does the source give for `O=C(Nc1cccc(-c2nc3ccccc3s2)c1)c1cc([N+](=O)[O-])ccc1Cl` here?
**A.** The EC50 was 0.11 µM.

**Q.** And the solubility kinetic at 18 h [2]?
**A.** Its solubility kinetic at 18 h is 0.58 µM (≈ 0.238 µg/mL).

**Q.** What about the EC50 [3] of the same compound?
**A.** The EC50 was 0.16 µM.

**Q.** What about the EC50 [10] of the same compound?
**A.** Its EC50 is 0.17 µM.

**Q.** What about the Papp [4] of the same compound?
**A.** Its Papp is 120 nm/s.

**Q.** And the solubility kinetic at 18 h [5]?
**A.** The solubility kinetic at 18 h was 0.51 µM (≈ 0.209 µg/mL).

**Q.** And the Papp [6]?
**A.** The Papp was 510 nm/s.

**Q.** And the EC50 (Raji)?
**A.** Its EC50 is over 27 µM.

**Q.** And the EC50 (BJ)?
**A.** Its EC50 is over 27 µM.

**Q.** What about the EC50 (HepG2) of the same compound?
**A.** The EC50 was over 25 µM.

**Q.** And the EC50 (HEK293)?
**A.** Its EC50 is over 27 µM.

**Q.** What about the EC50 [9] of the same compound?
**A.** Its EC50 is 0.19 µM.

**Q.** And the half-life [7]?
**A.** Its half-life is 0.18 h.

**Q.** And the EC50 [11]?
**A.** Its EC50 is 0.2 µM.

**Q.** And the half-life [8]?
**A.** The half-life was 1 h.
